CDK5 inh: inhibitors of human CDK5/p35 kinase, primary screen, biochemical, single concentration. 330,000 tested, 0.01% active. Recombinant CDK5/p35, ADP-Glo luminescence, 60 min. Cyclin-dependent kinase 5 (Homo sapiens) + Cyclin-dependent kinase 5 activator 1 (Homo …. AID 488839, 2010. inhibition, % at 10 µM;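 active = highest replicate inhibition of at least 50% and at least 75% of replicates reaching 50%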;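 also: plate controls were DMSO neutral control for no effect and GW8510 at 10 µM for full effect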
Target sequence (Q00535 whole entry, looked up): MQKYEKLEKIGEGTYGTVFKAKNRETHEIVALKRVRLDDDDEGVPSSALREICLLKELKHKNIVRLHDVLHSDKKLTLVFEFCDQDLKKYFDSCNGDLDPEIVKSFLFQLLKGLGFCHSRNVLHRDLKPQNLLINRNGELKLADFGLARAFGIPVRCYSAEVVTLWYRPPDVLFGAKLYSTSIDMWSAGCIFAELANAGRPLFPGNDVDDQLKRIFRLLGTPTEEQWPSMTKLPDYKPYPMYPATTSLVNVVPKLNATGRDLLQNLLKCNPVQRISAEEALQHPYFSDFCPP
Target sequence (Q15078 whole entry, looked up): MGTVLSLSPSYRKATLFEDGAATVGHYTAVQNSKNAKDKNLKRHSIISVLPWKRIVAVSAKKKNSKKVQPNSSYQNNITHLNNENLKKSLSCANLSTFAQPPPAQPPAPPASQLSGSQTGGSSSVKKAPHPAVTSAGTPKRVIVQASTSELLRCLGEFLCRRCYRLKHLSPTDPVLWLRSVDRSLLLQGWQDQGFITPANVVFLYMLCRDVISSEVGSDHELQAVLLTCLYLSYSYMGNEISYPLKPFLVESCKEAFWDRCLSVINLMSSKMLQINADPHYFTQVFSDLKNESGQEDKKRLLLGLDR
DYRK1A inh: rat Dyrk1A kinase inhibitors, primary screen, biochemical, single point, plate reader; ADP-Glo luminescence, NFATc1 peptide; inhibition, % at 12.5 µM; 310,000 tested, 0.43% active; in the data active = inhibition above about 50%;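 also: plate controls were vehicle with enzyme for no effect and no enzyme for full effect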
STK33 kinase inh: inhibitors of purified STK33 kinase, primary screen, biochemical, ADP-Glo luminescence, homogeneous, cell-free | Serine/threonine-protein kinase 33 (Homo sapiens), Q9BYT3 | MBP phosphorylation | inhibition, % at 10 µM | 320,000 tested, 0.073% active;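 active = inhibition at or above 25%, using the most active replicate where run in duplicate; inactive = inhibition below 25%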
GSK3beta inhib: human GSK3beta kinase inhibitors, primary screen, biochemical, cell-free homogeneous, HTS | Glycogen synthase kinase-3 beta (Homo sapiens), P49841 | GST-GSK3beta kinase, ADP-Glo luminescence, 60 min; hits give low values | activity score (negative = inhibition), % at 10 µM | 300,000 tested, 0.038% active | AID 2097, 2009;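 active = more than half of replicate wells score below -50%, meaning over 50% inhibition versus plate controls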;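 also: 0% = median DMSO wells and -100% = median GW8510 positive control wells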
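test system = GST-tagged human GSK3beta kinase, cell-free | reagent = 25 µM ATP with peptide substrate | dosing = one dose of 10 µM per compound | schedule = 60 min reaction, RT | detection = luminescent ADP-Glo measurement of ADP formed | control set = DMSO neutral wells and GW8510 at 20 µM as positive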
GSK3 alpha inh: blockers of GSK3A enzyme activity – biochemical, luminescence, cell-free homogeneous, HTS, primary screen; GSK-3 alpha kinase, ADP-Glo luminescence, 60 min; inhibition, % at 10 µM; 320,000 tested, 0.1% active; AID 2650, 2010;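 active = more than half of replicates show inhibition above 20%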;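 also: GST-tagged GSK-3 alpha with peptide substrate and 25 µM ATP; 0% = DMSO neutral wells and 100% = GW8510 positive control wells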
Dyrk1A artifact: ADP-Glo luciferase interference without Dyrk1A, dose response, artefact control for Dyrk1A inhibitor project, biochemical, luminescence, cherry-pick, set 02; shares compounds with DYRK1A inh; ADP-Glo luciferase artifact assay, no Dyrk1A; AC50, µM (highest dose often 12 µM), inactives show at the highest dose activity change, negative = inhibition; 1,300 tested, under 10 active;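 active = fitted half-maximal dose AC50 no more than ten times the top valid tested dose, with luminescence dropping as dose rises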
Active calls of the source: *; · = no result given. This excerpt belongs to a sample that is enriched for hits.

SMILES	CDK5 inh	DYRK1A inh	STK33 kinase inh	GSK3beta inhib	GSK3 alpha inh	Dyrk1A artifact
COc1ccc2nc(NC(C)=O)sc2c1	-2	27	2	0	8	·
c1nc2sc3c(c2c2nnnn12)CCCC3	2	50*	3	1	12	8%
COc1cc(-c2cn(S(=O)(=O)c3cccc4nsnc34)nc2N)cc(OC)c1OC	1	83*	1	1	2	10%
CCCCCCCCCCCCCCCC[N+](C)(C)CCN(Cc1ccc(OC)cc1)c1ncccn1	1	63*	43*	·	23	11%
COc1ccc(-n2ncc3c(=O)n(CC(=O)NC(C)C)cnc32)cc1	-1	2	5	0	-2	·
CC(=O)Nc1ccc(SCc2ncc(-c3ccccc3)o2)cc1	3	64*	22	-1	3	6%
COc1cccc(Nc2ncnc3sccc23)c1	-7	8	7	0	8	·
CC(C)N(CCNC(=O)c1oc(=O)c2ccccc2c1-c1ccccc1)Cc1ccco1	0	6	0	0	-1	·
Cc1nc2c(c3c1[nH]c1ccccc13)C(=O)CC(C)(C)C2	1	85*	10	-6	29	10%
Cc1nc(COc2ccccc2Cl)sc1-c1ccnc(N)n1	0	79*	7	-17	3	10%
O=C(Nc1ccc(Cl)c(Cl)c1)OCc1cnc(Cl)s1	0	59*	·	1	·	7%
O=c1c(O)c(-c2ccc(O)cc2)oc2cc(O)cc(O)c12	2	59*	5	-31	8	7%
N#Cc1nc(-c2ccccc2Cl)oc1NCC1CCCO1 (centres undefined)	0	60*	0	1	9	12%
CC1CCCN(C(=O)COC(=O)CNC(=O)c2sc3ccccc3c2Cl)C1 (centres undefined)	-1	·	-1	·	-3	·
Cc1c(C(=O)Nc2ccc(S(=O)(=O)Nc3ncccn3)cc2)oc2ccc(Cl)cc12	-4	7	0	-1	-2	·
CCN(CC)c1c([N+](=O)[O-])c(=O)sc2ccccc12	1	53*	2	-1	-4	7%
O=C(Nc1nc2ccccc2[nH]1)Nc1ccccc1F	-6	6	-1	1	1	·
Cc1cc(C)c2[nH]c(=O)c(CN(Cc3cccs3)C(=S)NCC3CCCO3)cc2c1 (centres undefined)	5	3	0	-1	-2	·
COCCn1nnnc1C(c1ccccc1OC)N1CCc2ccccc2C1 (centres undefined)	0	-1	-3	-1	-2	·
O=c1cc[nH]c2ccc(Cl)cc12	2	50*	0	-5	3	8%
Cc1cc(C)c(S(=O)(=O)/N=C2\C=C(Nc3ccc(C(=O)O)cc3)C(=O)c3ccccc32)c(C)c1	4	69*	6	-12	12	7%
CSc1nc2sccc2c(=O)[nH]1	-2	0	1	2	2	·
COC1=C/C(=C/c2c(N)n3c(nc2=O)sc2cc(S(C)(=O)=O)ccc23)C=CC1=O	1	15	9	-5	9	·
Cc1ccc(C(=O)OCC(=O)NC(C)c2ccccc2)s1 (centres undefined)	-1	3	-1	·	-3	·
CC(=O)c1nc2ccccc2n1S(=O)(=O)c1ccc(C)cc1	1	-1	1	-2	·	·
SMILES	CDK5 inh	DYRK1A inh	STK33 kinase inh	GSK3beta inhib	GSK3 alpha inh	Dyrk1A artifact
O=C(c1ccc2c(c1)OCCCO2)N1CCCCC1	0	59*	-1	1	1	7%
Cc1cccc(-n2nc3c(c2NC(=O)CCC2CCCCC2)CS(=O)C3)c1C (centres undefined)	-1	55*	-1	-4	-3	11%
Cc1ccc(C)c(CN2CCN(c3ncccn3)CC2)c1	0	10	0	4	-2	·
COc1ccc(N(C)S(=O)(=O)c2cccc(C(=O)N3CCN(S(=O)(=O)c4ccc(C)cc4)CC3)c2)cc1	-3	5	-2	3	1	·
CC(=O)c1nc2ccccc2n1S(=O)(=O)c1ccc(Cl)cc1	0	83*	0	1	-4	7%
CCCN=C(C)C1=C(O)c2ccccc2C1=O	0	-19	1	-3	1	·
COc1ccc(OCC(=O)N2c3ccccc3CC2C)c([N+](=O)[O-])c1 (centres undefined)	3	7	-1	·	-4	·
O=C(NCc1ccc2c(c1)OCO2)c1ccco1	-3	4	0	4	-1	·
O=C1CC(c2ccc(O)cc2)Oc2cc(O)cc(O)c21 (centres undefined)	2	21	4	1	10	·
O=C(N/N=C/c1cccnc1)c1sc2ccccc2c1Cl	0	0	-1	0	2	·
Cc1c(C(=O)C(=O)NCc2ccco2)c2ccccc2n1C	-2	6	0	3	-8	·
COc1ccc2[nH]c(C(=O)N/N=C/c3ccccc3OC)cc2c1	1	63*	0	0	3	10%
CCN(CC(=O)NCc1cccs1)C(=O)/C=C/c1cc(Br)ccc1OC(F)F	1	·	-1	·	1	·
COc1cc(/C=C2/C(=N)N3C(SC)=NSC3=NC2=O)ccc1OC(=O)c1ccco1	1	58*	7	7	-1	11%
O=C(Cn1cc(COc2ccccc2C(F)(F)F)nn1)c1ccc(O)cc1	1	51*	·	·	·	9%
COc1ccc(NC(=O)COc2cccc(-n3cnnn3)c2)cc1Cl	-5	5	-1	4	-1	·
Cc1cccc(N(Cc2ccccc2)C(=O)c2cccc(S(=O)(=O)N3CC(C)OC(C)C3)c2)c1 (centres undefined)	1	3	1	-2	-1	·
Cc1ccccc1OCC(=O)NC(=S)Nc1ccccc1N1CCN(S(C)(=O)=O)CC1	0	·	0	-3	2	·
O=C(O)c1cc(N=Cc2c(O)c3ccccc3oc2=O)ccc1O	1	82*	15	-1	-3	9%
Nc1nc(NCC2CCCO2)nc(Nc2ccccc2)c1[N+](=O)[O-] (centres undefined)	0	-3	0	2	10	·
CC(NC(=O)COC(=O)c1ccc([N+](=O)[O-])s1)c1ccccc1 (centres undefined)	1	56*	-2	0	-1	8%
Nc1n[nH]c(=S)n1/N=C1/C(=O)Nc2ccccc21	5	7	·	·	·	·
O=c1[nH]c(=S)[nH]c2sccc12	10	64*	-2	2	3	4%
COC(=O)[C@@H]1CCCN1C(=O)[C@@H](NC(=O)OC(C)(C)C)C(C)C	1	-2	-1	0	-3	·
COc1ccc2cc(-c3cccnc3)ncc2c1	5	68*	4	·	2	12%

Assay outcomes as filed in PubChem BioAssay.
